Measured values: ChEMBL document CHEMBL2331153, “Structural investigation and biological activity of sesquiterpene lactones from the traditional Chinese herb Inula racemosa” (J Nat Prod, 2013)
Values after ≈ are worked out from the molar mass of the structure shown. Active and inactive are the calls of the source. The rule behind the calls is not given here.

Experiments:
Type in all cases: functional, cell-based
HT-1080 = assay: Antiproliferative activity against human HT1080 cells assessed as inhibition of cell proliferation after 72 hrs by CCK8 assay; settings: HT-1080, 72 h
In short: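 HT1080 fibrosarcoma cells cultured in alpha-MEM with 10% FBS and penicillin/streptomycin, 37 °C, 5% CO2. Seeded, allowed to adhere overnight, then incubated with compound for 72 h. CCK-8 added for 2 h, then A450 read. Mitomycin was the positive control. Duplicate experiments.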

A549 = assay: Antiproliferative activity against human A549 cells assessed as inhibition of cell proliferation after 72 hrs by CCK8 assay; settings: A549, 72 h
In short: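 A549 cells grown in RPMI 1640 with 10% FBS and penicillin/streptomycin at 37 °C, 5% CO2. Cells adhered overnight, then treated with compound for 72 h. CCK-8 added for 2 h at 37 °C, absorbance read at 450 nm. Mitomycin served as positive control. Run in duplicate.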

HepG2 = assay: Antiproliferative activity against human HepG2 cells assessed as inhibition of cell proliferation after 72 hrs by CCK8 assay; settings: HepG2, 72 h
In short: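 HepG2 cells maintained in DMEM with 10% FBS and penicillin/streptomycin at 37 °C, 5% CO2. After overnight adherence, compound exposure lasted 72 h. Viable cells detected with CCK-8 (2 h incubation) by absorbance at 450 nm. Positive control was mitomycin. Assays in duplicate.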

HUVEC [1] = assay: Antiangiogenic activity against human HUVEC assessed as inhibition of endothelial cell tube formation at 1 ug/ml after 22 hrs by Matrigel assay
In short: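 HUVECs (passages 2–6) seeded at 25 000 cells/well onto a Matrigel layer and exposed to compound for 22 h; images taken 22 h after plating at ×40. Capillary tube formation scored as total length of capillary structures in two representative fields per experiment. Colchicine served as positive control.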

HUVEC [2] = assay: Antiproliferative activity against human HUVEC assessed as inhibition of cell proliferation after 72 hrs by CCK8 assay
In short: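 HUVECs at passages 2–6 grown in endothelial cell medium with 0.03 mg/mL endothelial cell growth supplement, 10% FBS, 0.1 mg/mL heparin and penicillin/streptomycin. Cells adhered overnight, then compound added for 72 h at 37 °C, 5% CO2. CCK-8 added for 2 h and absorbance read at 450 nm. Mitomycin positive control; duplicates.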

With `C[C@@H]1C2=C[C@H]3[C@@H](C[C@@]2(C)CC[C@@H]1O)OC(=O)[C@@H]3C` the IC50 (HT-1080) was greater than 50 mg/L, the IC50 (A549) was greater than 50 mg/L and the IC50 (HepG2) was greater than 50 mg/L.

`C[C@H]1CCC[C@]2(C)C[C@H]3OC(=O)[C@](C)(O)[C@H]3C=C12` gave an IC50 (HT-1080) greater than 50 mg/L, an IC50 (A549) greater than 50 mg/L and an IC50 (HepG2) greater than 50 mg/L.

`C[C@@H]1C(=O)O[C@@H]2C[C@@]3(C)C[C@@H](O)C[C@H](C)C3=C[C@H]12` showed an IC50 (HT-1080) of 20.1 mg/L (≈ 80.3 µM), an IC50 (A549) of 24.8 mg/L (≈ 99.1 µM) and an IC50 (HepG2) of 26.1 mg/L (≈ 104 µM).

Work on `C=C1C[C@H](O)C[C@]2(C)C[C@H]3OC(=O)[C@@H](C)[C@H]3C[C@@H]12` yielded an IC50 (HT-1080) greater than 50 mg/L, an IC50 (A549) greater than 50 mg/L and an IC50 (HepG2) greater than 50 mg/L.

`C=C1C[C@H](O)C[C@]2(C)C[C@H]3OC(=O)[C@H](C)[C@H]3C[C@@H]12` gave an IC50 (HT-1080) greater than 50 mg/L, an IC50 (A549) greater than 50 mg/L and an IC50 (HepG2) greater than 50 mg/L.

With `C[C@@H]1C(=O)O[C@@H]2C[C@@]3(C)CCC[C@H](C)C3=C[C@H]12` the IC50 (HT-1080) was greater than 50 mg/L, the IC50 (A549) was 24.8 mg/L (≈ 106 µM) and the IC50 (HepG2) was greater than 50 mg/L.

`CC1=C2C[C@@H]3[C@H](C)C(=O)O[C@@H]3C[C@@]2(C)CCC1=O` gave an IC50 (HT-1080) greater than 50 mg/L, an IC50 (A549) of 22.5 mg/L (≈ 90.8 µM) and an IC50 (HepG2) greater than 50 mg/L.

With `C=C1C(=O)O[C@@H]2C[C@@]3(C)CCC[C@H](C)[C@@]34O[C@H]4[C@H]12` the IC50 (HT-1080) was 1.32 mg/L (≈ 5.32 µM), the IC50 (A549) was 1.59 mg/L (≈ 6.4 µM) and the IC50 (HepG2) was 2.73 mg/L (≈ 11 µM).

In the case of `C=C1C(=O)O[C@@H]2C[C@@]3(C)CCC[C@]4(CO4)[C@@H]3C[C@H]12`, the IC50 (HT-1080) is reported as 3.51 mg/L (≈ 14.1 µM), the IC50 (A549) is reported as 2.65 mg/L (≈ 10.7 µM) and the IC50 (HepG2) is reported as 3.78 mg/L (≈ 15.2 µM).

In the case of `C[C@@H]1C(=O)O[C@@H]2C[C@@]3(C)CCC[C@]4(CO4)[C@@H]3C[C@H]12`, the IC50 (HT-1080) is reported as greater than 50 mg/L, the IC50 (A549) is reported as greater than 50 mg/L and the IC50 (HepG2) is reported as greater than 50 mg/L.

In the case of `C=C1C(=O)O[C@@H]2C[C@@]3(C)CCCC(C)=C3C[C@H]12` [ALLOALANTOLACTONE], the IC50 (HT-1080) is reported as 3.87 mg/L (≈ 16.7 µM), the IC50 (A549) is reported as 2.67 mg/L (≈ 11.5 µM) and the IC50 (HepG2) is reported as 3.57 mg/L (≈ 15.4 µM).

With `C[C@@H]1C(=O)O[C@@H]2C[C@@]3(C)CCC[C@H](C)[C@@]34O[C@H]4[C@H]12` [DIHYDROEPOXYALANTOLACTONE] the IC50 (HT-1080) was 17.4 mg/L (≈ 69.5 µM), the IC50 (A549) was 16.2 mg/L (≈ 64.8 µM) and the IC50 (HepG2) was 25.3 mg/L (≈ 101 µM).

`C=C1CCC[C@]2(C)C[C@H]3OC(=O)[C@@H](C)[C@H]3C[C@@H]12` [DIHYDROISOALANTOLACTONE] was tested, and the IC50 (HT-1080) was greater than 50 mg/L, the IC50 (A549) was greater than 50 mg/L and the IC50 (HepG2) was greater than 50 mg/L.

For `C=C1C(=O)O[C@@H]2C[C@@]3(C)CCC[C@H](C)C3=C[C@H]12` [HELENINE], the inhibition (HUVEC [1]) was “Active”, the IC50 (HT-1080) was 0.696 mg/L (≈ 3 µM) and the IC50 (A549) was 0.55 mg/L (≈ 2.37 µM). The IC50 (HUVEC [2]) was 2.4 mg/L (≈ 10.3 µM) and the IC50 (HepG2) was 1.3 mg/L (≈ 5.6 µM).

In the case of `C=C1C(=O)O[C@@H]2C[C@@]3(C)CCCC(=C)[C@@H]3C[C@H]12` [ISOALANTOLACTONE], the inhibition (HUVEC [1]) is reported as “Active”, the IC50 (HT-1080) is reported as 0.795 mg/L (≈ 3.42 µM) and the IC50 (A549) is reported as 0.38 mg/L (≈ 1.64 µM). The IC50 (HUVEC [2]) was 2.5 mg/L (≈ 10.8 µM) and the IC50 (HepG2) was 1.77 mg/L (≈ 7.62 µM).

For `C=C1C(=O)O[C@@H]2C[C@@]3(C)CC[C@@H](O)C(=C)[C@@H]3C[C@H]12` [ISOTELEKIN], the IC50 (HT-1080) was 2.44 mg/L (≈ 9.83 µM), the IC50 (A549) was 1.47 mg/L (≈ 5.92 µM) and the IC50 (HepG2) was 4.19 mg/L (≈ 16.9 µM).

`C[C@@H]1CCC[C@]2(C)C[C@@H]3OC(=O)C(CO)=C3C=C12` [MACROPHYLLILACTONE E] showed an IC50 (HT-1080) of 28.5 mg/L (≈ 115 µM), an IC50 (A549) of 16.2 mg/L (≈ 65.3 µM) and an IC50 (HepG2) of 31.2 mg/L (≈ 126 µM).

Compound `CO[C@@]12[C@H](COC(N)=O)C3=C(C(=O)C(C)=C(N)C3=O)N1C[C@@H]1N[C@@H]12` [MITOMYCIN] has an IC50 (HT-1080) of 0.15 mg/L (≈ 0.449 µM), an IC50 (A549) of 0.54 mg/L (≈ 1.62 µM) and an IC50 (HepG2) of 0.14 mg/L (≈ 0.419 µM).

`C=C1C(=O)O[C@@H]2C[C@@]3(C)CCC[C@H](C)[C@]3(O)C[C@H]12` [RACEMOSALACTONE A] showed an IC50 (HT-1080) of 1.88 mg/L (≈ 7.51 µM), an IC50 (A549) of 1.51 mg/L (≈ 6.03 µM) and an IC50 (HepG2) of 2.76 mg/L (≈ 11 µM).

`C[C@@H]1C2=C[C@H]3[C@@H](C[C@@]2(C)CC[C@@H]1O)OC(=O)[C@@]3(O)CCl` [RACEMOSALACTONE B] gave an IC50 (HT-1080) greater than 50 mg/L, an IC50 (A549) of 37.3 mg/L (≈ 124 µM) and an IC50 (HepG2) greater than 50 mg/L.

Work on `C[C@@H]1C(=O)O[C@@H]2C[C@@]3(C)CCC[C@H](C)C3=C[C@]12O` [RACEMOSALACTONE C] yielded an IC50 (HT-1080) greater than 50 mg/L, an IC50 (A549) of 27.8 mg/L (≈ 111 µM) and an IC50 (HepG2) greater than 50 mg/L.

Work on `C=C1C[C@H](O)C[C@]2(C)C[C@H]3OC(=O)[C@](C)(O)[C@H]3C[C@@H]12` [RACEMOSALACTONE D] yielded an IC50 (HT-1080) greater than 50 mg/L, an IC50 (A549) greater than 50 mg/L and an IC50 (HepG2) greater than 50 mg/L.

Work on `C[C@H]1C(=O)O[C@@H]2CC3=C[C@@H](O)C[C@H](C)[C@@]3(C)C[C@@H]21` [RACEMOSALACTONE E] yielded an IC50 (HT-1080) greater than 50 mg/L, an IC50 (A549) of 38.6 mg/L (≈ 154 µM) and an IC50 (HepG2) greater than 50 mg/L.

`C=C1C(=O)O[C@@H]2C[C@@]3(C)CCCC(=C)[C@]3(O)C[C@H]12` [TELEKIN] was tested, and the IC50 (HT-1080) was 3.5 mg/L (≈ 14.1 µM), the IC50 (A549) was 4.27 mg/L (≈ 17.2 µM) and the IC50 (HepG2) was 8.14 mg/L (≈ 32.8 µM).
